pIC50: −log10 of the molar value.
Key:
MDA-MB-231 [1] = assay: Growth inhibition of human MDA-MB-231 cells assessed as cell growth at 10 uM after 48 hrs by sulforhodamine B assay; assay type: functional; conditions: MDA-MB-231, 48 h, read-out: Activity
Procedure, shortened: (§1)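 Single-dose NCI-60 screen: adherent cells in RPMI 1640 with 5% FBS were exposed to 10 µM for 48 h at 37 °C after a 24 h preincubation. They were fixed in situ with cold TCA (10% final), stained with 0.4% SRB in 1% acetic acid, solubilized in 10 mM Tris base, and read at 515 nm. Percent growth was taken relative to time-zero and control plates.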

CAKI-1 = assay: Growth inhibition of human CAKI-1 cells after 48 hrs by sulforhodamine B assay; assay type: functional; conditions: CAKI-1, 48 h
Procedure, shortened: (§2)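 NCI-60 screen: cells in RPMI 1640 with 5% FBS and 2 mM glutamine, 5000–40,000 cells/well, preincubated 24 h. Five concentrations (10-fold dilutions; 100 to 0.001 µM) applied for 48 h at 37 °C. TCA fixation, SRB stain, absorbance at 515 nm. Time-zero plates included; GI50 where 100×(T−T0)/(C−T0)=50.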

SNB-19 = assay: Growth inhibition of human SNB19 cells after 48 hrs by sulforhodamine B assay; assay type: functional; conditions: SNB-19, 48 h
Procedure, shortened: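 NCI-60 five-dose screen. Cells were grown in RPMI 1640 with 5% FBS and 2 mM L-glutamine, plated at 5000–40,000 cells/well and incubated 24 h before dosing, with T0 plates TCA-fixed. DMSO stocks were diluted to doses of […] and exposed 48 h at 37 °C, 5% CO2. Cells were fixed with cold TCA (final 10%, 60 min, 4 °C), stained with 0.4% SRB in 1% acetic acid for 10 min, solubilized in 10 mM trizma base and read at 515 nm. GI50 is where 100×(T−T0)/(C−T0)=50.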

HL-60(TB) = assay: Growth inhibition of human HL-60(TB) cells after 48 hrs by sulforhodamine B assay; assay type: functional; conditions: HL-60, 48 h
Procedure, shortened: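 HL-60(TB) cells (suspension) grown in RPMI 1640 with 5% FBS and 2 mM L-glutamine. They were plated and preincubated for 24 h, with T0 plates fixed at that point. Drug was given at five 10-fold dilutions for 48 h at 37 °C. Settled cells were fixed with TCA (16% final), stained with 0.4% SRB in 1% acetic acid and read at 515 nm. GI50 was taken where 100×(T−T0)/(C−T0)=50.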

U-251 = assay: Growth inhibition of human U251 cells assessed as cell growth at 10 uM after 48 hrs by sulforhodamine B assay; assay type: functional; conditions: U-251, 48 h, read-out: Activity
Procedure, shortened: (§3)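 Single-dose NCI-60 test at 10 µM. Cells were grown in RPMI 1640 with 5% FBS and 2 mM L-glutamine, preincubated 24 h, with T0 plates TCA-fixed. Exposure was 48 h at 37 °C, 5% CO2. Cells were fixed with cold TCA (final 10%, 4 °C, 60 min), stained with SRB and read at 515 nm. Percent growth was taken relative to T0 and untreated control; negative values denote cell kill.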

OVCAR-3 = assay: Growth inhibition of human OVCAR3 cells assessed as cell growth at 10 uM after 48 hrs by sulforhodamine B assay; assay type: functional; conditions: OVCAR-3, 48 h, read-out: Activity; procedure, shortened: as §1
SK-MEL-2 = assay: Growth inhibition of human SK-MEL-2 cells assessed as cell growth at 10 uM after 48 hrs by sulforhodamine B assay; assay type: functional; conditions: SK-MEL-2, 48 h, read-out: Activity; procedure, shortened: as §1
CCRF-CEM = assay: Growth inhibition of human CCRF-CEM cells assessed as cell growth at 10 uM after 48 hrs by sulforhodamine B assay; assay type: functional; conditions: read-out: Activity
Procedure, shortened: (§4)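 NCI-60 single-dose screen at 10 µM: cells in RPMI 1640 with 5% FBS, preincubated 24 h, then exposed 48 h at 37 °C. TCA fixation (16% final for suspension cells), SRB staining, absorbance 515 nm. Percent growth relative to time-zero and untreated control plates; negative values indicate cell kill.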

MDA-MB-231 [2] = assay: Growth inhibition of human MDA-MB-231 cells after 48 hrs by sulforhodamine B assay; assay type: functional; conditions: MDA-MB-231, 48 h
Procedure, shortened: (§5)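 NCI-60 panel cells grown in RPMI 1640 with 5% FBS and 2 mM L-glutamine, seeded at 5000–40,000 cells/well and preincubated 24 h. Five 10-fold dilutions (0.001–100 µM) from DMSO stocks were added for 48 h at 37 °C. Adherent cells were fixed with cold TCA (10% final) for 60 min at 4 °C, stained with 0.4% SRB, and read at 515 nm. GI50 was set where 100×(T−T0)/(C−T0)=50.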

786-0 = assay: Growth inhibition of human 786-0 cells assessed as cell growth at 10 uM after 48 hrs by sulforhodamine B assay; assay type: functional; conditions: 786-0, 48 h, read-out: Activity; procedure, shortened: as §4
NCI-H460 = assay: Growth inhibition of human NCI-H460 cells assessed as cell growth at 10 uM after 48 hrs by sulforhodamine B assay; assay type: functional; conditions: NCI-H460, 48 h, read-out: Activity; procedure, shortened: as §1
T47D = assay: Growth inhibition of human T47D cells assessed as cell growth at 10 uM after 48 hrs by sulforhodamine B assay; assay type: functional; conditions: read-out: Activity; procedure, shortened: as §3
A498 = assay: Growth inhibition of human A498 cells after 48 hrs by sulforhodamine B assay; assay type: functional; conditions: A498, 48 h; procedure, shortened: as §2
NCI-H226 = assay: Growth inhibition of human NCI-H226 cells assessed as cell growth at 10 uM after 48 hrs by sulforhodamine B assay; assay type: functional; conditions: NCI-H226, 48 h, read-out: Activity; procedure, shortened: as §1
SF-268 = assay: Growth inhibition of human SF268 cells assessed as cell growth at 10 uM after 48 hrs by sulforhodamine B assay; assay type: functional; conditions: SF-268, 48 h, read-out: Activity; procedure, shortened: as §1
UACC-62 = assay: Growth inhibition of human UACC62 cells assessed as cell growth at 10 uM after 48 hrs by sulforhodamine B assay; assay type: functional; conditions: UACC-62, 48 h, read-out: Activity; procedure, shortened: as §3
IGROV-1 = assay: Growth inhibition of human IGROV1 cells assessed as cell growth at 10 uM after 48 hrs by sulforhodamine B assay; assay type: functional; conditions: IGROV-1, 48 h, read-out: Activity; procedure, shortened: as §4
OVCAR-8 = assay: Growth inhibition of human OVCAR8 cells assessed as cell growth at 10 uM after 48 hrs by sulforhodamine B assay; assay type: functional; conditions: OVCAR-8, 48 h, read-out: Activity; procedure, shortened: as §1
SF-295 = assay: Growth inhibition of human SF295 cells after 48 hrs by sulforhodamine B assay; assay type: functional; conditions: SF-295, 48 h; procedure, shortened: as §5
HOP-62 = assay: Growth inhibition of human HOP62 cells assessed as cell growth at 10 uM after 48 hrs by sulforhodamine B assay; assay type: functional; conditions: HOP-62, 48 h, read-out: Activity; procedure, shortened: as §4
MCF7 = assay: Antiproliferative activity against human MCF7 cells by MTT assay; assay type: functional, cell-based
Procedure, shortened: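 Cells plated at 8 × 10^3/well (MDA-MB-231) or 10^4/well (MCF7) in 96-well plates. Compounds fed in media with 5% FBS (MDA-MB-231) or 1% FBS (MCF7). MTT read-out of viable cells.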

SMILES | growth at 10 µM (MDA-MB-231 [1]) | GI50 (CAKI-1) | GI50 (SNB-19) | GI50 (HL-60(TB)) | growth at 10 µM (U-251) | growth at 10 µM (OVCAR-3) | growth at 10 µM (SK-MEL-2) | growth at 10 µM (CCRF-CEM) | GI50 (MDA-MB-231 [2]) | growth at 10 µM (786-0) | growth at 10 µM (NCI-H460) | growth at 10 µM (T47D) | GI50 (A498) | growth at 10 µM (NCI-H226) | growth at 10 µM (SF-268) | growth at 10 µM (IGROV-1) | growth at 10 µM (OVCAR-8) | GI50 (SF-295) | growth at 10 µM (HOP-62) | pIC50 (MCF7) | other results
CC(C)=CCC/C(C)=C/CC/C(C)=C/CC[C@]1(C)CCc2c3c(cc(C)c2O1)OCN(CCCCCO)C3 | 46.1% | 5.33 µM | 5.99 µM | 6.26 µM | -19.9% | 54.6% | 117% | 38.4% | 5.87 µM | 81.2% | -70.2% | 59.5% | 5.76 µM | 98.4% | 48.5% | 53.1% | -18.9% | 6.12 µM | 20.6% | 5.04 | growth at 10 µM (UACC-62): 93.2%
CC(C)=CCC/C(C)=C/CC/C(C)=C/CC[C@]1(C)CCc2c3c(cc(C)c2O1)OCN(CCc1ccc(O)cc1)C3 | 46.9% | 5.31 µM | 5.89 µM | 3.34 µM | -32% | 36.4% | 116% | 2.75% | 4.65 µM | 69% | -44.4% | 6.16% | 6.21 µM | 88.7% | 18.2% | 0.45% | -74.3% | 6.22 µM | -31.3% | 4.74 | 
CC(C)=CCC/C(C)=C/CC/C(C)=C/CC[C@]1(C)CCc2c3c(cc(C)c2O1)OCN(CCCCCCCCO)C3 | -69.6% | 4.07 µM | 1.36 µM | 1.03 µM | -95.8% | -85.4% | -52% | -29.7% | 1.1 µM | -95.3% | 0.55% | -67% | 4.71 µM | 50.2% | -83.1% | -79.9% | -51.9% | 1.02 µM | -99% | < 4.70 | growth at 10 µM (UACC-62): -15.3%
CC(C)=CCC/C(C)=C/CC/C(C)=C/CC[C@]1(C)CCc2c3c(cc(C)c2O1)OCN(CCCO)C3 | 10.6% | 2.33 µM | 1.64 µM | 2.19 µM | -83.4% | -38.4% | 107% | 28.6% | 1.63 µM | 16.6% | -75.1% | -22.1% | 1.46 µM | 98.7% | -78.5% | -6.58% | -77.7% | 1.76 µM | -76.3% | < 4.70 | growth at 10 µM (UACC-62): 93%
